Measurements pooled from the literature.
Compare with care: the assays were run in different laboratories.
Akr1b1: Aldo-keto reductase family 1 member B1 (Akr1b1, Rattus norvegicus, UniProt P07943)
Trpc6: Short transient receptor potential channel 6 (Trpc6, Mus musculus, UniProt Q61143)
DDR1: Epithelial discoidin domain-containing receptor 1 (DDR1, Homo sapiens, UniProt Q08345)
SETD7: Histone-lysine N-methyltransferase SETD7 (SETD7, Homo sapiens, UniProt Q8WTS6)
MMP2: 72 kDa type IV collagenase (MMP2, Homo sapiens, UniProt P08253)
ADRB2: Beta-2 adrenergic receptor (ADRB2, Homo sapiens, UniProt P07550)
CNR2: Cannabinoid receptor 2 (CNR2, Homo sapiens, UniProt P34972)
P2RY6: P2Y purinoceptor 6 (P2RY6, Homo sapiens, UniProt Q15077)
SLC22A2: Solute carrier family 22 member 2 (SLC22A2, Homo sapiens, UniProt O15244)
HDAC10: Polyamine deacetylase HDAC10 (HDAC10, Homo sapiens, UniProt Q969S8)

COc1ccc(/C=C2\SC(=Nc3nc4ccc(OC)cc4s3)NC2=O)cc1 gave an IC50 of 4.35 µM (Akr1b1; enzyme activity, inhibitor, absorbance; pH 6.2).
COc1ccc2nc(N(CCN(C)C)C(=O)c3ccc(Cl)s3)sc2c1 gave an IC50 of 61.1 µM (Trpc6; calcium signal, fluorescence).
The IC50 of Cc1ccc(NC(=O)c2ccc(C)c(C(F)(F)F)c2)cc1C#Cc1nn(C2CCC(O)CC2)c2ncnc(N)c12 (centres unmarked) is reported as 0.015 µM (DDR1; enzyme activity, inhibitor, radiometric).
With O=C(c1ccc(-c2cccc(C(F)(F)F)c2)o1)N1CCN2CCC1CC2 the IC50 was 1.2 µM (Neuronal acetylcholine receptor subunit alpha-7 (CHRNA7, Homo sapiens, UniProt P36544); ion current, two-electrode voltage clamp; oocytes).
C=CC(C)(C)c1cc(/C=C/C(=O)c2ccc(O)cc2)c(OC)cc1O gave an IC50 of > 333 µM (SETD7; enzyme activity, inhibitor).
CN1CCN(c2ccc(Nc3ncc4cc(C#N)c(=O)n(C5CCCC5)c4n3)cc2)CC1 gave an IC50 of 6.31 µM (Protein kinase C epsilon type (PRKCE, Homo sapiens, UniProt Q02156); enzyme activity, inhibitor).
With COc1ccc2nc(/N=C3/NC(=O)C(=Cc4cc(I)c(O)c(OC)c4)S3)sc2c1 the IC50 was > 50 µM (Akr1b1; enzyme activity, inhibitor, absorbance; pH 6.2).
Cn1nc(C(=O)NCc2ccc(C(=O)O)cc2)cc1-c1ccc2[nH]c(-c3ccncn3)cc2c1 gave an IC50 of > 20 µM (MMP2; enzyme activity, inhibitor).
COc1cccc2sc(N(CCN(C)C)C(=O)c3ccc(Cl)s3)nc12 has an IC50 of 139 µM (Trpc6; calcium signal, fluorescence).
CN(CCC(=O)O)C(=O)c1ccc2c(c1)CC[C@@H]1[C@@H]2CC[C@]2(C)C(c3cncc(F)c3)=CC[C@@H]12 has an IC50 of 49 µM (Ileal sodium/bile acid cotransporter (SLC10A2, Homo sapiens, UniProt Q12908); transporter uptake, inhibitor).
COc1cc(O)c(CC=C(C)C)c2c1C(=O)CC(c1ccc(O)cc1)O2 (centres unmarked) gave an IC50 of 0.48 µM (Cytochrome P450 1B1 (CYP1B1, Homo sapiens, UniProt Q16678); enzyme activity, inhibitor, fluorescence; 15 min, pH 7.4).
With CC/C(=C(\c1ccccc1)c1ccc(OCCN(C)C)cc1)c1ccccc1 the IC50 was > 333 µM (SETD7; enzyme activity, inhibitor).
COc1ccc2nc(N(CCN3CCCC3)C(=O)c3ccc(Cl)s3)sc2c1 gave an IC50 of 33 µM (Trpc6; calcium signal, fluorescence).
The IC50 of CC(=O)N[C@H]1CC(=O)NCCCC[C@@H](C(=O)N[C@@H](CCCNC(=N)N)C(=O)c2nc3ccc(C(=O)N[C@H](C(N)=O)C(C)C)cc3s2)NC(=O)[C@H](CC(C)C)NC1=O is reported as 0.0054 µM (Serine protease hepsin (HPN, Homo sapiens, UniProt P05981); enzyme activity, inhibitor, fluorescence; with preincubation).
The IC50 of NCC1OC(c2ccccc2)Cc2c1ccc(O)c2O (centres unmarked) is reported as 84.7 µM (ADRB2; ligand displacement, radioligand; cell membranes).
The IC50 of Cn1cc(-c2cc3cc(-c4cc(C(=O)NCc5ccc(C(=O)O)cc5)nn4C)ccc3[nH]2)cn1 is reported as > 20 µM (MMP2; enzyme activity, inhibitor).
For N=C(N)NCCCC(NC(=O)C(c1ccccc1)c1ccccc1)C(=O)NCc1ccc(O)cc1 (centres unmarked), the IC50 was 63.1 µM (ADRB2; ligand displacement, radioligand; cell membranes).
With Cc1noc(-c2cc3cc(-c4nc(C(=O)NCc5ccccc5)[nH]c4C)ccc3[nH]2)n1 the IC50 was > 20 µM (MMP2; enzyme activity, inhibitor).
With Cc1c(C(=O)Nc2ccc(C(F)(F)F)cn2)nc(-c2ccc(Cl)cc2Cl)n1-c1ccc(OS(=O)(=O)CCC(F)(F)F)cc1 the IC50 was 0.133 µM (CNR2; GTPγS binding, antagonist; cell membranes).
For CC(C)(C)OC(=O)NCC#Cc1ccc2c(c1)C=C([N+](=O)[O-])C(C(F)(F)F)O2 (centres unmarked), the IC50 was ~1 µM (P2RY6; calcium signal, antagonist).
With Cc1c(C(=O)N[C@@H]2CCCC[C@@H]2O)nc(-c2ccc(Cl)cc2Cl)n1-c1ccc(OS(=O)(=O)CCC(F)(F)F)cc1 (single isomer, unassigned) the IC50 was 0.44 µM (CNR2; GTPγS binding, antagonist; cell membranes).
CNC(=O)c1cc2c(Oc3ccc(NC(=O)C4(C(=O)Nc5ccc(F)cc5)CC4)cc3)ccnc2cc1OC gave an IC50 of 0.013 µM (DDR1; enzyme activity, inhibitor, radiometric).
Cc1c(C(=O)NN2CCCCC2)nc(-c2ccc(Cl)cc2Cl)n1-c1ccc(OS(=O)(=O)CCCC(F)(F)F)cc1 has an IC50 of 0.32 µM (CNR2; GTPγS binding, antagonist; cell membranes).
O=[N+]([O-])C1=Cc2ccccc2OC1C(F)(F)F (centres unmarked) gave an IC50 of 2.62 µM (P2RY6; calcium signal, antagonist, fluorescence).
COc1ccc2nc(/N=C3/NC(=O)C(=Cc4ccc(O)c(OC)c4)S3)sc2c1 has an IC50 of 0.83 µM (Akr1b1; enzyme activity, inhibitor, absorbance; pH 6.2).
Cc1c(C(=O)N[C@H]2CCC[C@H](O)C2)nc(-c2ccc(Cl)cc2Cl)n1-c1ccc(OS(=O)(=O)CCC(F)(F)F)cc1 (relative stereo) gave an IC50 of 0.425 µM (CNR2; GTPγS binding, antagonist; cell membranes).
CCCN(CCCCOCCOCCOCCOCC(=O)N[C@H](C(=O)N1C[C@H](O)C[C@H]1C(=O)NCc1ccc(-c2scnc2C)cc1)C(C)(C)C)C[C@@H](C)NC(=O)c1ccc(-c2noc(C(F)(F)F)n2)cc1 gave an IC50 of 0.13 µM (Histone deacetylase 7 (HDAC7, Homo sapiens, UniProt Q8WUI4); enzyme activity, inhibitor, fluorescence).
With CCS(=O)(=O)N1CC(CC#N)(n2cc(-c3ncnc4[nH]ccc34)cn2)C1 the IC50 was 11.6 µM (SLC22A2; transporter uptake, inhibitor, radiometric; 2 min).
CCCC[C@H](NC(=O)C1CN(C)C1)c1ncc(-c2cc3ccccc3nc2OC)[nH]1 has an IC50 of 0.075 µM (HDAC10; enzyme activity, inhibitor).
CCC1(c2ccc(C)cc2)C(=O)N(C(=O)OC(C)C)N1C(=O)OC(C)C (centres unmarked) has an IC50 of 1.3 µM (Protein phosphatase methylesterase 1 (Mus musculus, UniProt Q8BVQ5); enzyme activity, inhibitor).
CCOCc1nc(O)c(-c2nnc(Cc3ccc(Cl)cn3)o2)c(O)c1-c1c(OC)cccc1OC has an IC50 of > 30 µM (ADRB2; ligand displacement, radioligand).
With Cn1nc(C(=O)NCc2ccc(C(=O)O)cc2)cc1-c1ccc2[nH]c(-c3ccncc3)cc2c1 the IC50 was > 22 µM (MMP2; enzyme activity, inhibitor).
CCCC[C@H](NC(=O)[C@H](C)c1c(C)[nH]c2ccc(O)cc12)c1ncc(-c2cc3ccccc3nc2OC)[nH]1 has an IC50 of 0.43 µM (HDAC10; enzyme activity, inhibitor).
The IC50 of CN/C(=N/CCSCc1nc[nH]c1C)NC#N is reported as 17 µM (SLC22A2; transporter uptake, inhibitor; MDCK-II).
For Cc1noc(-c2cc3cc(-c4cc(C(=O)NCc5ccc(C(=O)O)cc5)nn4C)ccc3[nH]2)n1, the IC50 was > 20 µM (MMP2; enzyme activity, inhibitor).
CN1C2CCCC1CC(NC(=O)c1nn(C)c3ccccc13)C2 (centres unmarked) has an IC50 of 42.1 µM (ADRB2; ligand displacement, radioligand; cell membranes).
For Cc1c(C(=O)NN2CCCCC2)nc(-c2ccc(Cl)cc2Cl)n1-c1ccc(OS(=O)(=O)CCC(C)(C)C)cc1, the IC50 was 1.36 µM (CNR2; GTPγS binding, antagonist; cell membranes).
With CCN1CCCC1CNC(=O)c1cc(S(=O)(=O)CC)c(N)cc1OC (centres unmarked) the IC50 was 105 µM (ADRB2; ligand displacement, radioligand; cell membranes).
With COc1cccc2sc(N(CCN(C)C)C(=O)c3ccc4c(c3)CCCC4)nc12 the IC50 was 4.2 µM (Trpc6; calcium signal, fluorescence).
COc1ccc2nc(/N=C3/NC(=O)C(=Cc4cc(OC)c(O)c(OC)c4)S3)sc2c1 gave an IC50 of 10.5 µM (Akr1b1; enzyme activity, inhibitor, absorbance; pH 6.2).
O=C(NO)c1ccc(CN(c2cnccn2)c2cnccn2)cc1 gave an IC50 of > 10 µM (HDAC10; enzyme activity, inhibitor, fluorescence).
For Cc1noc(-c2cc3cc(-c4nc(C(=O)NCc5ccccn5)[nH]c4C)ccc3[nH]2)n1, the IC50 was > 20 µM (MMP2; enzyme activity, inhibitor).
CCCN(CCC)CCc1cccc2c1CC(=O)N2 has an IC50 of 200 µM (ADRB2; ligand displacement, radioligand; cell membranes).
CN(C(=O)n1cnc(-c2ccc[n+]([O-])c2)c1)C1CCCCC1 has an IC50 of > 33.3 µM (SLC22A2; transporter uptake, inhibitor; MDCK-II).
CC(C)(C)n1nc(-c2cnc3cc(OC4CC4)ccc3c2)c(C(N)=O)c1N gave an IC50 of 2.91 µM (Casein kinase I isoform alpha (CSNK1A1, Homo sapiens, UniProt P48729); cell-free assay, inhibitor).
O=C(O)C(=O)CC(=O)c1cccc(N(Cc2ccccc2)Cc2ccccc2)c1 gave an IC50 of 113 µM (Dual specificity protein phosphatase 3 (DUSP3, Homo sapiens, UniProt P51452); enzyme activity, inhibitor, absorbance; pH 7).
The IC50 of Cn1nc(C(=O)NCc2ccc(C(=O)O)cc2)cc1-c1ccc2[nH]c(-c3cncnc3)cc2c1 is reported as > 20 µM (MMP2; enzyme activity, inhibitor).
